Results on one compound are retold here after article PMC5899023 (Nanomedicine : nanotechnology, biology, and medicine, 2018).

The conditions of data set [1]: mouse, in vivo.
Data set [2] has as its system four melanoma cell lines (UACC 903, 1205 Lu, C8161.Cl9, MelJuSo). Nature of the data set: MTS cell viability, melanoma cell lines taken together. The class given is cell-based. A digest of the protocol:
(§1)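 MTS viability assay. Cells were grown at 37°C in humidified 5% CO2: melanoma lines UACC 903 and 1205 Lu (BRAF V600E) or C8161.Cl9 and MelJuSo (BRAF wild type), or normal […]. 5×10³ cells/well were treated 48 h after seeding for 72 h with rising concentrations of free or nanoliposomal test compound (nanoliposomal: 10–100 μmol/L). IC50 came from 3 independent experiments; group values are averages across the lines.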

The test system of data set [3] is cPLA2. The note with it: various in-vitro studies; ref [13], [37]; cited from earlier work.
Data set [4] in a line: 14-day repeated dose study to identify the MTD. The following applies: for % weight loss at day 14 in Swiss Webster mice: in DMSO, i.p. daily, 14 days.
The test system of data set [5] is FOM103 normal melanocytes. Nature of the data set: MTS cell viability, FOM103. The note with it: Melanocyte, 72 h, read-out: IC50 FOM103. The class given is cell-based. A digest of the protocol:
as §1

The next data set can be described thus: Hemolytic activity. The class given is cell-based. The note with it: human, human erythrocytes, 5% v/v suspension. A digest of the protocol: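 Erythrocytes from fresh EDTA-anticoagulated human blood, separated at 1,500 rpm for 10 min at 4°C using PBS. A 5% v/v suspension in PBS was exposed to free or nanoliposomal test compound (10–40 μmol/L), ethanol or empty liposome (negative controls), or 1% Triton X-100, at 37°C for 60 min. After a 12,000 rpm spin, supernatant A540 was read. % hemolysis = sample A540 / Triton A540 × 100.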

In a further data set the test system is UACC 903 xenograft. Nature of the data set: UACC 903 xenograft tumor growth in nude mice. The class given is in vivo. The note with it: for % in-vivo tumor inhibition at day 21 in Nude mice: in DMSO, i.p. A digest of the protocol:
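Female athymic nude mice aged 3–4 weeks received 1×10⁶ UACC 903 cells in 0.2 mL DMEM/10% FBS subcutaneously above both rib cages. At day 8 (vascularized tumors of 50–75 mm³), mice were randomized (3/group, 2 tumors/mouse) and dosed daily i.p. with free test compound in DMSO (5 or 10 mg/kg) or DMSO vehicle for 3–4 weeks. Tumor dimensions and body weight were taken on alternate days; % inhibition was scored at day 21. Run twice independently.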

The subject of data set [6] is normal cells FOM103 and FF2441. Nature of the data set: MTS cell viability, normal cells taken together. The class given is cell-based. The following applies: FF2441, read-out: average IC50 for killing normal FOM103 and FF2441. A digest of the protocol: as §1
For data set [7], the system named is FF2441 normal human fibroblast cell line. Nature of the data set: MTS cell viability, FF2441. The class given is cell-based. The following applies: FF2441, 72 h, read-out: IC50 FF2441. A digest of the protocol: as §1
The target in data set [8] is T1, cPLA2 (Homo sapiens, UniProt P47712).
T1 sequence (P47712 1-749): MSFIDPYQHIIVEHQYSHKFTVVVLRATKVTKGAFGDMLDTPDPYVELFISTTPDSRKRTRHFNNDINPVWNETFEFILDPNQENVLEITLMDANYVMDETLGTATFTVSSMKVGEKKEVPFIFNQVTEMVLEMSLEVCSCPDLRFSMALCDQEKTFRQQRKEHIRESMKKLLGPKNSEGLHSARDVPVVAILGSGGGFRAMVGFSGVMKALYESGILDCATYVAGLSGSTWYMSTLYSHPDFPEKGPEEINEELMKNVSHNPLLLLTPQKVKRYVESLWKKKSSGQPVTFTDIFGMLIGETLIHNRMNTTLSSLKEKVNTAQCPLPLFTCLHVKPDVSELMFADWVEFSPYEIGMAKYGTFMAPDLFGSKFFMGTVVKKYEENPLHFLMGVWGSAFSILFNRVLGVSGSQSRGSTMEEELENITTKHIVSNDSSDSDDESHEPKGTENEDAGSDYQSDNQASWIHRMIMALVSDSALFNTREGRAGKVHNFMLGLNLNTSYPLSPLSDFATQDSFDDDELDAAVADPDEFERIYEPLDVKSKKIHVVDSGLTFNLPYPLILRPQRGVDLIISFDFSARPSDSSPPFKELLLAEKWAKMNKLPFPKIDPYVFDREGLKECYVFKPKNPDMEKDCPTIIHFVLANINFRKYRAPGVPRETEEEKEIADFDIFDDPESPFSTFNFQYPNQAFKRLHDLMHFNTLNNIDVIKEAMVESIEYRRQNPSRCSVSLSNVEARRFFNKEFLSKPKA
Nature of the data set: cPLA2 activity assay. The class given is biochemical. A digest of the protocol: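 Colorimetric cPLA2 assay (commercial kit) on UACC 903 lysate made in Hepes pH 7.4 with 1 mM EDTA. sPLA2 was removed by 30 kDa cutoff filtration and iPLA2 was blocked with bromoenol lactone. Lysate was treated with free or nanoliposomal test compound (0.5–10 μmol/L); DMSO or empty nanoliposome defined 100% activity. Arachidonoyl thio-PC substrate ran for 1 h, then DTNB was added and absorbance read at 414 nm.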

The test system of data set [9] is UACC 903 melanoma cell line. Nature of the data set: MTS cell viability, UACC 903. The note with it: Homo sapiens, UACC-903, 72 h, read-out: IC50 UACC 903. The class given is cell-based. A digest of the protocol:
as §1

Data set [10] deals with C8161.Cl9 melanoma cell line. Nature of the data set: MTS cell viability, C8161.Cl9. The following applies: 72 h, read-out: IC50 C8161.Cl9. The class given is cell-based. A digest of the protocol:
as §1

Data set [11] has as its system 1205 Lu melanoma cell line. Nature of the data set: MTS cell viability, 1205 Lu. The class given is cell-based. The note with it: Homo sapiens, 72 h, read-out: IC50 1205 Lu. A digest of the protocol:
as §1

Molecules are shown by their SMILES. Where “and” joins values, the source holds several entries; their conditions need not be identical. Equal values may be shown once. Read-outs that look alike come from different tables or passages of the source.

Broadly, the IC50 is the concentration at which inhibition is half-maximal. For `CCCCC/C=C\C/C=C\C/C=C\C/C=C\CCCC(=O)C(F)(F)F` [ATK, Arachidonyl trifluoromethyl ketone], the “% weight loss at day 14 in Swiss Webster mice” value is “Animal mortality occurred” in [1]; “No weight loss” in data set [4] (5 mg/kg body weight); 3.1 ± 3.52% in data set [4] (10 mg/kg body weight); 14.5% and 14.5 ± 0.95% in data set [4] (15 mg/kg body weight); “Death in 10 days” in data set [4] (20 mg/kg body weight); “Death in 8 days” in [4] (30 mg/kg body weight). In [2] (average melanoma versus average normal cells), the “fold more effective at killing melanoma cells than normal cells” value was found to be 3 fold. Also, the half-maximal inhibitory concentration (IC50) was found to be 22 µM in data set [2] (read-out: average IC50 for melanoma cells); 57.9 ± 10.4 µM in [5]; 60 µM in data set [6]; 63.3 ± 10.3 µM in data set [7]; 1.85 µM on cPLA2 [8]; 26.3 ± 2.1 µM in data set [9]. The half-maximal inhibitory concentration (IC50) in data set [10] amounted to 18.6 ± 3.1 µM; in [11], 26.1 ± 4.4 µM. Besides, the “potency in inhibiting cPLA2 over sPLA2 and iPLA2” value in the data set with cPLA2 [3] is 500 fold. Further, the MTD at 14 days in data set [4] (Swiss Webster, mouse, in vivo, ip) worked out at 10 mg/kg. The compound further displayed a hemolysis at 60 min in the data set “Hemolytic activity” of 2 to 3%. This compound had a hemolysis at 60 min, 40 μmol/L in “Hemolytic activity” of 2.9%. For the same compound, the “% in-vivo tumor inhibition at day 21 in Nude mice” value with UACC 903 xenograft (5 mg/kg body weight) worked out at 12.9 ± 6.30%; with UACC 903 xenograft (10 mg/kg body weight) it was 32.5 ± 5.73%. Besides, the “changes in body weight of tumor-bearing mice” value in the data set on UACC 903 xenograft (5 and 10 mg/kg i.p. daily in DMSO) is listed as “did not show any significant changes in body weight”. Further, in the data set on UACC 903 xenograft (free ATK in DMSO, 5 and 10 mg/kg (MTD) i.p. daily, 3-4 weeks), the “reduction in tumor volume” value was “approximately 30%”.
